The text below walks through data of ChEMBL document CHEMBL3826969, “Synthesis and anticancer potential of novel xanthone derivatives with 3,6-substituted chains” (Bioorg Med Chem, 2016).

The test system of test [1] is A549. As to the kind of experiment: Cell cycle arrest in human A549 cells assessed as accumulation at G2/M phase at 25 uM after 48 hrs by propidium iodide staining based flow cytometry (reference value: 23.4 %). Format: functional. The method, boiled down:
(§1)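 A549 cells exposed 48 h to derivative (25 µM), collected, fixed overnight in 70% ethanol, then stained 30 min at room temperature with 50 µg/mL propidium iodide, 200 µg/mL RNase A and 0.3% Triton X-100. Flow cytometry gave sub-G1, G0/G1, S and G2/M fractions; profile from 3 independent experiments.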
A general note: Flow cytometry measures light scatter and fluorescence of single cells or particles in a stream.

Test [2] can be described thus: Cytotoxicity against human PC3 cells assessed as cell growth inhibition after 48 hrs by MTT assay. Format: functional, cell-based. As to conditions: PC-3, 48 h. The method, boiled down:
(§2)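 Cells seeded in 96-well plates (MDA-MB-231, A549, AsPC-1 5×10^3; PC-3 8×10^3; HCT116 1×10^4 per well), attached 24 h in RPMI-1640 with 10% fetal calf serum at 37°C, 5% CO2. Serially diluted compound (final 0–400 μM, DMSO <0.1%) added for 48 h; 5-FU positive control. MTT read at 560 nm, triplicate; viability = treated/vehicle mean OD.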

Test [3] concerns A549. As to the kind of experiment: Induction of apoptosis in human A549 cells assessed as viable cells at 25 uM after 48 hrs by Annexin V-FITC/propidium iodide staining based flow cytometry (reference value: 98.2 %). As to conditions: A549, 48 h, read-out: Activity. Format: functional.
Test [4] relates to A549. Put plainly: Induction of apoptosis in human A549 cells assessed as early apoptotic cells at 25 uM after 48 hrs by Annexin V-FITC/propidium iodide staining based flow cytometry (reference value: 0.5 %). It counts as functional.
In test [5] the test system is A549. Put plainly: Induction of apoptosis in human A549 cells assessed as late apoptotic cells at 25 uM after 48 hrs by Annexin V-FITC/propidium iodide staining based flow cytometry (reference value: 1.2 %). It counts as functional.
Test [6] concerns A549. Put plainly: Induction of apoptosis in human A549 cells assessed as increase in caspase 3/7 activity at 25 uM after 48 hrs by Caspase-Glo 3/7 assay relative to control. Format: functional. The essentials: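 A549 cells (8×10^3) plated in duplicate in 96-well plates, treated 25 µM for 48 h. Caspase-Glo 3/7 luminescence read after 1 h with substrate; blank (medium plus reagent) subtracted; fold increase = treated/control reading; mean ± 1 SD.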

Test [7] concerns A549. Put plainly: Induction of apoptosis in human A549 cells assessed as necrotic cells at 25 uM after 48 hrs by Annexin V-FITC/propidium iodide staining based flow cytometry (reference value: 0.1 %). Format: functional.
A short description of test [8]: Cytotoxicity against human HCT116 cells assessed as cell growth inhibition after 48 hrs by MTT assay. Format: functional, cell-based. As to conditions: HCT-116, 48 h. The method, boiled down:
as §2
For orientation: Tetrazolium assays rely on reduction of a dye to a coloured formazan, in cell work by metabolically active cells.

Test [9] concerns A549. As to the kind of experiment: Cytotoxicity against human A549 cells assessed as cell growth inhibition after 48 hrs by MTT assay. Format: functional, cell-based. As to conditions: A549, 48 h. The essentials:
as §2

The test system of the next test is ASPC1. Put plainly: Cytotoxicity against human AsPC1 cells assessed as cell growth inhibition after 48 hrs by MTT assay. Format: functional, cell-based. As to conditions: ASPC1, 48 h. The method, boiled down: as §2
The test system of test [10] is A549. As to the kind of experiment: Cell cycle arrest in human A549 cells assessed as accumulation at S phase at 25 uM after 48 hrs by propidium iodide staining based flow cytometry (reference value: 9.3 %). Format: functional. The essentials:
as §1

The test system of test [11] is A549. Put plainly: Cell cycle arrest in human A549 cells assessed as accumulation at G0/G1 phase at 25 uM after 48 hrs by propidium iodide staining based flow cytometry (reference value: 68.1 %). It counts as functional. The essentials:
as §1

The next test concerns MDA-MB-231. Put plainly: Cytotoxicity against human MDA-MB-231 cells assessed as cell growth inhibition after 48 hrs by MTT assay. It counts as functional, cell-based. The conditions noted are these: MDA-MB-231, 48 h. The essentials: as §2

Each structure is given as a SMILES string. The source made the active and inactive calls. No cut-off for these calls is given here.

For orientation: IC50 means the point on the concentration scale where inhibition reaches its midpoint. On to `Cc1c(OCC(=O)N2C(C)CCCC2C)ccc2c(=O)c3ccc(OCC(=O)N4C(C)CCCC4C)cc3oc12` (stereo not given), for which the Activity with A549 [1] amounted to 17.6%; in the test with A549 [4], 7.3%; in the test with A549 [5], 9.8%; in the test with A549 [7] it was 2.1%; in the test on A549 [10] it was 6.9%; with A549 [11] it was 75.7%. Besides, the half-maximal inhibitory concentration (IC50) came to 4.27 µM in test [2]; 7.63 µM in test [8]; 10.6 µM with A549 [9]; 7.1 µM with ASPC1; 7.31 µM with MDA-MB-231. For the same molecule, the viability at 25 µM with A549 [3] was found to be 80.7%. Also, the “fold change (FC)” value in the test on A549 [6] is reported as 3.45.
On to `Cc1c(OCC(=O)N2CCOCC2)ccc2c(=O)c3ccc(OCC(=O)N4CCOCC4)cc3oc12`, for which the Activity turned out to be 28% with A549 [1]; 0.9% in the test with A549 [4]; 0.4% in the test on A549 [5]; 0.1% in the test with A549 [7]; 11.8% in the test on A549 [10]; 61% with A549 [11]. Besides, the IC50 (in [2]; in test [8]; in the test with A549 [9]; in the test with ASPC1; in the test on MDA-MB-231) was above 400 µM each time. For the same molecule, in the test with A549 [3], the viability at 25 µM is 98.7%.
Regarding `Cc1c(OCC(=O)NC2CCCCC2C)ccc2c(=O)c3ccc(OCC(=O)NC4CCCCC4C)cc3oc12` (stereo not given), the Activity in the test on A549 [1] came to 29.1%; with A549 [4], 3.1%; with A549 [5], 2.4%; with A549 [7], 1%; with A549 [10] it was 9.4%; with A549 [11], 61.8%. Besides, the IC50 turned out to be 23.3 µM in [2]; 18.3 µM in test [8]; 22.3 µM in the test on A549 [9]; 15.4 µM in the test on ASPC1; 11 µM with MDA-MB-231. Also, the viability at 25 µM in the test with A549 [3] was determined as 93.6%. The outcome in the test with A549 [6] was inactive.
For `CCOC(=O)N1CCN(C(=O)COc2ccc3c(=O)c4ccc(OCC(=O)N5CCN(C(=O)OCC)CC5)c(C)c4oc3c2)CC1`, the Activity with A549 [1] is on record as 23.2%; in the test with A549 [4], 1.6%; in the test on A549 [5], 1.1%; in the test on A549 [7], 0.3%; in the test with A549 [10], 11.9%; in the test on A549 [11] it was 65.5%. The IC50 in [2] amounted to 53.3 µM; in test [8] it was 8.16 µM; in the test on A549 [9] it was 84.9 µM; with ASPC1 it was 34.1 µM; in the test on MDA-MB-231, 64.5 µM. The viability at 25 µM with A549 [3] was 97.1%. In addition, the result in the test on A549 [6] was inactive.
Regarding `Cc1c(OCC(=O)NCC2CCCO2)ccc2c(=O)c3ccc(OCC(=O)NCC4CCCO4)cc3oc12` (stereo not given), the Activity in the test on A549 [1] stood at 13%; in the test with A549 [4], 1.2%; with A549 [5], 2.5%; with A549 [7], 0.9%; with A549 [10], 13.2%; with A549 [11] it was 74.6%. Further, the IC50 turned out to be 34.5 µM in test [2]; 33.8 µM in test [8]; 27.5 µM with A549 [9]; 78.7 µM with ASPC1; 98.4 µM in the test with MDA-MB-231. For the same molecule, the viability at 25 µM in the test with A549 [3] was 95.4%. In addition, the result with A549 [6] was inactive.
With `Cc1c(OCC(=O)N2CCN(C)CC2)ccc2c(=O)c3ccc(OCC(=O)N4CCN(C)CC4)cc3oc12`, the Activity with A549 [1] was 20.7%; with A549 [4] it was 0.7%; in the test with A549 [5], 3.1%; in the test with A549 [7] it was 0.6%; in the test on A549 [10] it was 9%; with A549 [11], 71.2%. Further, the 50% inhibitory concentration (IC50) in [2] is 89.2 µM; in test [8], 119 µM; in the test with A549 [9], 181 µM; in the test on ASPC1 it was 97.8 µM; with MDA-MB-231, 257 µM. In addition, the viability at 25 µM in the test with A549 [3] came to 95.6%.
For the molecule `O=C(COc1ccc2c(=O)c3ccc(OCC(=O)NCC4CCCO4)cc3oc2c1)NCC1CCCO1` (stereo not given), the Activity in the test with A549 [1] was 26.3%; with A549 [4] it was 0.5%; with A549 [5], 1.2%; with A549 [7], 1.8%; in the test on A549 [10] it was 9.5%; in the test on A549 [11], 64.6%. The IC50 in test [2] is 249 µM; in test [8], above 400 µM; in the test on A549 [9], above 400 µM; in the test with ASPC1 it was above 400 µM; in the test with MDA-MB-231, above 400 µM. Besides, in the test on A549 [3], the viability at 25 µM came to 96.5%.
On to `O=C(COc1ccc2c(=O)c3ccc(OCC(=O)N4CCOCC4)cc3oc2c1)N1CCOCC1`, for which the Activity worked out at 25.1% in the test with A549 [1]; 0.5% with A549 [4]; 0.7% in the test with A549 [5]; 0.9% in the test on A549 [7]; 9.6% in the test on A549 [10]; 65.7% in the test with A549 [11]. Also, the IC50 (in test [2]; in test [8]; with A549 [9]; with ASPC1; with MDA-MB-231) was above 400 µM throughout. The viability at 25 µM with A549 [3] is 97.9%.
`CN1CCN(C(=O)COc2ccc3c(=O)c4ccc(OCC(=O)N5CCN(C)CC5)cc4oc3c2)CC1`: the Activity in the test with A549 [1] stood at 24.2%; in the test on A549 [4] it was 0.7%; in the test on A549 [5], 2.5%; with A549 [7], 2.7%; in the test on A549 [10], 10.1%; in the test on A549 [11], 66.4%. In addition, the 50% inhibitory concentration (IC50) (in [2]; in [8]; in the test on A549 [9]; in the test on ASPC1; with MDA-MB-231) was above 400 µM each time. In addition, the viability at 25 µM in the test on A549 [3] was 94.1%.
`Cc1c(OCC(=O)N2CC(C)CC(C)C2)ccc2c(=O)c3ccc(OCC(=O)N4CC(C)CC(C)C4)cc3oc12` (stereo not given): the Activity with A549 [1] worked out at 15.5%; in the test with A549 [4] it was 37.5%; with A549 [5], 12.4%; in the test with A549 [7], 1.1%; in the test with A549 [10], 6%; with A549 [11], 78.9%. Further, the 50% inhibitory concentration (IC50) in [2] worked out at 6.18 µM; in test [8], 6.09 µM; in the test on A549 [9], 4.59 µM; in the test with ASPC1 it was 4.76 µM; in the test on MDA-MB-231, 8.06 µM. Also, the viability at 25 µM in the test with A549 [3] stood at 49%. Besides, in the test on A549 [6], the “fold change (FC)” value is on record as 2.04.
Consider `CC1CCCC(C)N1C(=O)COc1ccc2c(=O)c3ccc(OCC(=O)N4C(C)CCCC4C)cc3oc2c1` (stereo not given), for which the Activity is given as 33.5% in the test on A549 [1]; 1.5% in the test on A549 [4]; 9.1% with A549 [5]; 1.1% in the test on A549 [7]; 9.8% in the test with A549 [10]; 57.4% in the test with A549 [11]. Besides, the IC50 in [2] is 6.68 µM; in [8], 15.7 µM; in the test on A549 [9], 17.2 µM; in the test with ASPC1, 13.8 µM; in the test on MDA-MB-231 it was 24.3 µM. Also, the viability at 25 µM with A549 [3] came out at 87.7%. The “fold change (FC)” value with A549 [6] is on record as 2.31.
Regarding `Cc1c(OCC(=O)N2CC(C)OC(C)C2)ccc2c(=O)c3ccc(OCC(=O)N4CC(C)OC(C)C4)cc3oc12` (stereo not given), the Activity in the test on A549 [1] came to 24%; in the test with A549 [4], 0.7%; in the test with A549 [5], 0.8%; in the test with A549 [7] it was 0.2%; in the test on A549 [10] it was 9.7%; in the test on A549 [11], 66.9%. In addition, the half-maximal inhibitory concentration (IC50) in test [2] came to 214 µM; in test [8] it was 141 µM; in the test on A549 [9], 295 µM; in the test on ASPC1, 116 µM; in the test on MDA-MB-231, 385 µM. Further, the viability at 25 µM with A549 [3] was 98.3%.
